Assay results from ChEMBL document CHEMBL4364301 (Eur J Med Chem, 2019).

Columns and labels:
Assay type in all cases: functional
CWR22R [1] = test: Antiproliferative activity against human 22Rv1 cells assessed as T/C value at 1 x 10^-1 uM incubated for 96 hrs by propidium iodide based 2D monolayer assay
How it was run: (§1)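 Cells were kept in RPMI 1640 with 25 mM HEPES, 10% FCS and gentamicin at 37 °C under 5% CO2, and plated at 4,000-20,000 cells/well. After 24 h recovery, compound in medium or medium alone (control wells) was added at 10 half-log concentrations from 0.0032 to 100 µM, in triplicate, with at most 0.3% DMSO. After 96 h, wells were PBS-washed, stained with 7 µg/ml PI and 0.1% Triton X-100, and fluorescence read at 530/620 nm. IC50 came from a 4-parameter fit, geometric mean.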

DU-145 [2] = test: Antiproliferative activity against human DU145 cells assessed as T/C value at 1 x 10^1 uM incubated for 96 hrs by propidium iodide based 2D monolayer assay
How it was run: as §1, with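 “After” for “Cells were kept in RPMI 1640 with 25 mM HEPES, 10% FCS and gentamicin at 37 °C under 5% CO2, and plated at 4,000-20,000 cells/well. After”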

DU-145 [3] = test: Antiproliferative activity against human DU145 cells assessed as reduction in cell growth incubated for 96 hrs by propidium iodide based 2D monolayer assay; conditions: DU-145, 96 h
How it was run: as §1, with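 “After” for “Cells were kept in RPMI 1640 with 25 mM HEPES, 10% FCS and gentamicin at 37 °C under 5% CO2, and plated at 4,000-20,000 cells/well. After”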

VCaP [4] = test: Antiproliferative activity against human VCaP cells assessed as T/C value at 3.2 x 10^-1 uM incubated for 96 hrs by propidium iodide based 2D monolayer assay
How it was run: (§2)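 VCaP cells in RPMI 1640 with 10% FCS at 37 °C, 5% CO2, seeded 4,000–20,000 cells/well and left 24 h before dosing. Compounds from DMSO stocks were diluted in half-log steps in medium, 10 concentrations 0.0032–100 μM, triplicate wells, max 0.3% DMSO. After 96 h, cells were washed, stained with 7 μg/ml propidium iodide plus 0.1% Triton X-100 for 1–2 h at room temperature, and fluorescence read at ex 530/em 620 nm.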

VCaP [5] = test: Antiproliferative activity against human VCaP cells assessed as T/C value at 1 x 10^-1 uM incubated for 96 hrs by propidium iodide based 2D monolayer assay; how it was run: as §1
LNCaP [6] = test: Antiproliferative activity against human LNCAP cells assessed as reduction in cell growth incubated for 96 hrs by propidium iodide based 2D monolayer assay
How it was run: as §1, with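 “After” for “Cells were kept in RPMI 1640 with 25 mM HEPES, 10% FCS and gentamicin at 37 °C under 5% CO2, and plated at 4,000-20,000 cells/well. After”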

CWR22R [7] = test: Antiproliferative activity against human 22Rv1 cells assessed as T/C value at 1 x 10^1 uM incubated for 96 hrs by propidium iodide based 2D monolayer assay; how it was run: as §1
LNCaP [8] = test: Antiproliferative activity against human LNCAP cells assessed as T/C value at 3.2 x 10^-1 uM incubated for 96 hrs by propidium iodide based 2D monolayer assay; how it was run: as §1
LNCaP [9] = test: Antiproliferative activity against human LNCAP cells assessed as T/C value at 1 x 10^1 uM incubated for 96 hrs by propidium iodide based 2D monolayer assay; how it was run: as §1
DU-145 [10] = test: Antiproliferative activity against human DU145 cells assessed as T/C value at 3.2 x 10^-1 uM incubated for 96 hrs by propidium iodide based 2D monolayer assay
How it was run: as §1, with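 “After” for “Cells were kept in RPMI 1640 with 25 mM HEPES, 10% FCS and gentamicin at 37 °C under 5% CO2, and plated at 4,000-20,000 cells/well. After”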

CWR22R [11] = test: Antiproliferative activity against human 22Rv1 cells assessed as T/C value at 1 x 10^-2 uM incubated for 96 hrs by propidium iodide based 2D monolayer assay; how it was run: as §1
DU-145 [12] = test: Antiproliferative activity against human DU145 cells assessed as T/C value at 1 x 10^-1 uM incubated for 96 hrs by propidium iodide based 2D monolayer assay
How it was run: as §1, with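 “After” for “Cells were kept in RPMI 1640 with 25 mM HEPES, 10% FCS and gentamicin at 37 °C under 5% CO2, and plated at 4,000-20,000 cells/well. After”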

CWR22R [13] = test: Antiproliferative activity against human 22Rv1 cells assessed as T/C value at 3.2 uM incubated for 96 hrs by propidium iodide based 2D monolayer assay; how it was run: as §1
DU-145 [14] = test: Antiproliferative activity against human DU145 cells assessed as T/C value at 1 x 10^2 uM incubated for 96 hrs by propidium iodide based 2D monolayer assay; how it was run: as §1
CWR22R [15] = test: Antiproliferative activity against human 22Rv1 cells assessed as T/C value at 3.2 x 10^-1 uM incubated for 96 hrs by propidium iodide based 2D monolayer assay; how it was run: as §1
CWR22R [16] = test: Antiproliferative activity against human 22Rv1 cells assessed as T/C value at 1 uM incubated for 96 hrs by propidium iodide based 2D monolayer assay; how it was run: as §1
LNCaP [17] = test: Antiproliferative activity against human LNCAP cells assessed as T/C value at 1 uM incubated for 96 hrs by propidium iodide based 2D monolayer assay; how it was run: as §1
DU-145 [18] = test: Antiproliferative activity against human DU145 cells assessed as T/C value at 3.2 uM incubated for 96 hrs by propidium iodide based 2D monolayer assay; how it was run: as §1
CWR22R [19] = test: Antiproliferative activity against human 22Rv1 cells assessed as T/C value at 3.2 x 10^-3 uM incubated for 96 hrs by propidium iodide based 2D monolayer assay; how it was run: as §1
LNCaP [20] = test: Antiproliferative activity against human LNCAP cells assessed as T/C value at 3.2 x 10^-2 uM incubated for 96 hrs by propidium iodide based 2D monolayer assay; how it was run: as §1
VCaP [21] = test: Antiproliferative activity against human VCaP cells assessed as T/C value at 1 uM incubated for 96 hrs by propidium iodide based 2D monolayer assay; how it was run: as §1
VCaP [22] = test: Antiproliferative activity against human VCaP cells assessed as reduction in cell growth incubated for 96 hrs by propidium iodide based 2D monolayer assay; how it was run: as §2
DU-145 [23] = test: Antiproliferative activity against human DU145 cells assessed as T/C value at 1 uM incubated for 96 hrs by propidium iodide based 2D monolayer assay
How it was run: as §1, with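 “After” for “Cells were kept in RPMI 1640 with 25 mM HEPES, 10% FCS and gentamicin at 37 °C under 5% CO2, and plated at 4,000-20,000 cells/well. After”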

DU-145 [24] = test: Antiproliferative activity against human DU145 cells assessed as T/C value at 3.2 x 10^-3 uM incubated for 96 hrs by propidium iodide based 2D monolayer assay
How it was run: as §1, with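 “After” for “Cells were kept in RPMI 1640 with 25 mM HEPES, 10% FCS and gentamicin at 37 °C under 5% CO2, and plated at 4,000-20,000 cells/well. After”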

VCaP [25] = test: Antiproliferative activity against human VCaP cells assessed as T/C value at 3.2 x 10^-2 uM incubated for 96 hrs by propidium iodide based 2D monolayer assay; how it was run: as §2
VCaP [26] = test: Antiproliferative activity against human VCaP cells assessed as T/C value at 1 x 10^-2 uM incubated for 96 hrs by propidium iodide based 2D monolayer assay; how it was run: as §1
LNCaP [27] = test: Antiproliferative activity against human LNCAP cells assessed as T/C value at 3.2 uM incubated for 96 hrs by propidium iodide based 2D monolayer assay; how it was run: as §1
VCaP [28] = test: Antiproliferative activity against human VCaP cells assessed as T/C value at 1 x 10^2 uM incubated for 96 hrs by propidium iodide based 2D monolayer assay; how it was run: as §1
LNCaP [29] = test: Antiproliferative activity against human LNCAP cells assessed as T/C value at 1 x 10^-2 uM incubated for 96 hrs by propidium iodide based 2D monolayer assay; how it was run: as §1
CWR22R [30] = test: Antiproliferative activity against human 22Rv1 cells assessed as T/C value at 1 x 10^2 uM incubated for 96 hrs by propidium iodide based 2D monolayer assay; how it was run: as §1
DU-145 [31] = test: Antiproliferative activity against human DU145 cells assessed as T/C value at 3.2 x 10^-2 uM incubated for 96 hrs by propidium iodide based 2D monolayer assay
How it was run: as §1, with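 “After” for “Cells were kept in RPMI 1640 with 25 mM HEPES, 10% FCS and gentamicin at 37 °C under 5% CO2, and plated at 4,000-20,000 cells/well. After”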

VCaP [32] = test: Antiproliferative activity against human VCaP cells assessed as T/C value at 3.2 uM incubated for 96 hrs by propidium iodide based 2D monolayer assay; how it was run: as §1

Q: Which results are given for `CC(O)(CSc1cc(C(F)(F)F)cc(C(F)(F)F)c1)C(=O)Nc1cccc(C(F)(F)C(F)(F)F)c1` (racemic)?
A: T/C (CWR22R [1]): 106%; T/C (DU-145 [2]): 22%; IC50 (DU-145 [3]): 8.9 µM; IC70 (DU-145 [3]): 9.6 µM; T/C (VCaP [4]): 109%; T/C (VCaP [5]): 115%; IC50 (LNCaP [6]): 3.9 µM; IC70 (LNCaP [6]): 4.68 µM; T/C (CWR22R [7]): 9%; T/C (LNCaP [8]): 111%; T/C (LNCaP [9]): 8%; T/C (DU-145 [10]): 135%; T/C (CWR22R [11]): 109%; T/C (DU-145 [12]): 135%; T/C (CWR22R [13]): 75%; T/C (DU-145 [14]): 2%; T/C (CWR22R [15]): 107%; T/C (CWR22R [16]): 107%; T/C (LNCaP [17]): 107%; T/C (DU-145 [18]): 133%; T/C (CWR22R [19]): 104%; T/C (LNCaP [20]): 99%; T/C (VCaP [21]): 93%; IC50 (VCaP [22]): 8.6 µM; IC70 (VCaP [22]): 11.7 µM; T/C (DU-145 [23]): 134%; T/C (DU-145 [24]): 117%; T/C (VCaP [25]): 98%; T/C (VCaP [26]): 107%; T/C (LNCaP [27]): 72%; T/C (VCaP [28]): 11%; T/C (LNCaP [29]): 93%; T/C (CWR22R [30]): 5%; T/C (DU-145 [31]): 123%; T/C (VCaP [32]): 102%
